Results from ChEMBL document CHEMBL4715891, “Development of sulfahydantoin derivatives as β-lactamase inhibitors” (Bioorg Med Chem Lett, 2021).

Key:
Bacteria [1] = test: Inhibition of 15N-Labeled beta lactamase TEM-1 (unknown origin) over expressed in Escherichia coli BL21(DE3) cells assessed as residual activity at 1 mM by CENTA relative to control
Method in brief: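 TEM-1 (116 nM) screened with inhibitor at 1 mM, hydrolysis of chromogenic CENTA at 300 μM (~8× Km of 36 μM) followed. Activity expressed relative to positive control lacking inhibitor, mean ± standard deviation of at least three replicates. Enzyme purity >83% by SDS-PAGE.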

[2] = Noncompetitive inhibition of 15N-Labeled beta lactamase TEM-1 (unknown origin) over expressed in Escherichia coli BL21(DE3) cells by CENTA; parameters: species or system Bacteria
[3] = Inhibition of 15N-Labeled beta lactamase TEM-1 (unknown origin) over expressed in Escherichia coli BL21(DE3) cells by CENTA; parameters: species or system Bacteria
Method in brief: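 IC50 against TEM-1 from CENTA (300 μM) hydrolysis using two-fold inhibitor dilutions; value derived by fitting a dose-response curve. Enzyme purity >83% by SDS-PAGE.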

[4] = Competitive inhibition of 15N-Labeled beta lactamase TEM-1 (unknown origin) over expressed in Escherichia coli BL21(DE3) cells by CENTA; parameters: species or system Bacteria
[5] = Uncompetitive inhibition of 15N-Labeled beta lactamase TEM-1 (unknown origin) over expressed in Escherichia coli BL21(DE3) cells by CENTA; parameters: species or system Bacteria
Bacteria [6] = test: Inhibition of 15N-Labeled beta lactamase TEM-1 G1u104Lys/Gly238Ser double mutant (unknown origin) over expressed in Escherichia coli BL21(DE3) cells assessed as residual activity at 1 mM by CENTA relative to control
Method in brief: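 TEM-15 produced in E. coli, purified to >83% by SDS-PAGE, used at 56 nM. Inhibitor screened at 1 mM against hydrolysis of the chromogenic substrate CENTA (300 μM). Activity expressed relative to the positive control without inhibitor, as mean ± standard deviation of at least three replicates.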

[7] = Inhibition of 15N-Labeled beta lactamase TEM-1 G1u104Lys/Gly238Ser double mutant (unknown origin) over expressed in Escherichia coli BL21(DE3) cells by CENTA; parameters: species or system Bacteria
Method in brief: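 TEM-15 from E. coli expression, purified to >83% by SDS-PAGE. Hydrolysis of the chromogenic substrate CENTA (300 μM) monitored across two-fold inhibitor dilutions. IC50 obtained by fitting a dose-response curve.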

| Structure (SMILES) | Activity (Bacteria [1]) [%] | Ki [2] [µM] | IC50 [3] [µM] | Ki [4] [µM] | Ki [5] [µM] | Activity (Bacteria [6]) [%] | IC50 [7] [µM] |
| --- | --- | --- | --- | --- | --- | --- | --- |
| COc1ccc(CN2[C@@H](Cc3ccc(F)cc3)C(=O)N(CC(=O)O)S2(=O)=O)cc1 | 124 | – | – | – | – | – | – |
| O=C(O)CN1C(=O)[C@H](Cc2ccc(F)cc2)N(Cc2ccc(Br)cc2)S1(=O)=O | 34 | 510 | 510 | 55 | 455 | 53 | – |
| O=C(O)CN1C(=O)[C@H](Cc2ccc(Br)cc2)N(Cc2ccc(Br)cc2)S1(=O)=O | 10 | 300 | 300 | 32 | 268 | 0 | 130 |
| COc1ccc(CN2[C@@H](Cc3ccc(Br)cc3)C(=O)N(CC(=O)O)S2(=O)=O)cc1 | 92 | – | – | – | – | – | – |
| O=C(O)CN1C(=O)[C@H](Cc2ccc(F)cc2)N(Cc2ccc([N+](=O)[O-])cc2)S1(=O)=O | 101 | – | – | – | – | – | – |
| O=C(O)CN1C(=O)[C@H](Cc2ccc(Br)cc2)N(Cc2ccc([N+](=O)[O-])cc2)S1(=O)=O | 100 | – | – | – | – | – | – |
